Screening data: PubChem, several laboratories
TPT1 inhibitor = C. albicans TPT1 enzyme inhibition; recombinant caTPT1, FP RNA substrate dephosphorylation; inhibition, % at 5 µM; 300,000 tested, 0.81% active;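 active = inhibition above the mean of all tested compounds plus 3 SD, set per screening campaign, cut at about 24% in these data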;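 also: plate controls were DMSO alone for no effect and ferristatin control at 100 nM for full effect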
Rpn11 block = blocks the human proteasome subunit Rpn11; calls only at 20 µM; 360,000 tested, 0.59% active; AID 588493; human 26S proteasome, Ub4-pepOG fluorescence polarization; 20S core pre-blocked with epoxomicin; O00487;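 active = inhibition at 20 µM, scaled to each plate's controls, above about 33%, limit read from the data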
CSN deneddyl inh = CSN deneddylation inhibition. 360,000 tested, 0.38% active. AID 651999. Q92905. Purified CSN, SCF-Nedd8-OG deneddylation, fluorescence polarization. inhibition, % at 12.5 µM;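 active = pattern-corrected inhibition above about 35%, with an unprinted fluorescence ratio check between 0.5 and 1.5, limit read from the data, passing the limit was not always enough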;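 also: 0% = enzyme with substrate and 100% = substrate without enzyme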
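Detection – fluorescence polarization · System – HEK293T-derived human Csn5 enzyme · Controls – substrate-only high control, full reaction low control · Timing – 90 min, room temperature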
HNF4A DNA FP = change in binding of human HNF4 alpha to DNA; P41235; HNF4a-FITC DNA binding, fluorescence polarization, 1 h; activity change, % at 10 µM; 360,000 tested, 0.3% active; in the data active = activity change above about 30%, passing the limit was not always enough
Target sequence (P41235 whole entry, looked up): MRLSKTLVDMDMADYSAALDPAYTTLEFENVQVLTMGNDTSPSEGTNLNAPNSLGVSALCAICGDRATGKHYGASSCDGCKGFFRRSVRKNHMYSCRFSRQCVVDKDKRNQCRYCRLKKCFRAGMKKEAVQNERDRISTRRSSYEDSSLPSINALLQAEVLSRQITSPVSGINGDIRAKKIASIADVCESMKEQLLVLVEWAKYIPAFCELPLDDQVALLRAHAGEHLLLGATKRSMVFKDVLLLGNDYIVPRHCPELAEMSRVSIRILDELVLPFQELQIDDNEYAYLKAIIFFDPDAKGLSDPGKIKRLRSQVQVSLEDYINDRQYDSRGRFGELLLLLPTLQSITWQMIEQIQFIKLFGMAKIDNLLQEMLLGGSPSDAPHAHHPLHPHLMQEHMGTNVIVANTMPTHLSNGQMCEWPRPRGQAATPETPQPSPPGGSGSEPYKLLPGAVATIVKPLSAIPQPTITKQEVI
TPT1 inh confirm = TPT1 (C. albicans) inhibition, confirmation; shares compounds with TPT1 inhibitor; recombinant caTPT1, fluorescence polarization, RNase T1 coupled; inhibition, % at 5 µM; 2,400 tested, 74% active; AID 2149;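 active = inhibition above the primary screen limit, the mean inhibition of all tested compounds plus 3 SD, cut at about 25% in these data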
RNase T1 counter = RNase T1 inhibition in TPT1 counter-screen; inhibition, % at 5 µM; 2,400 tested, 83% active; shares compounds with TPT1 inhibitor; RNase T1 cleavage, fluorescence polarization, 1536-well;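 active = inhibition above the solvent-only control well mean plus 3 SD, limit set per screening run, cut at about 23% in these data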;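 also: plate controls were DMSO wells with enzyme for no effect and wells without RNase T1 for full effect; inhibitors block cleavage so intact labeled substrate keeps polarization high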
Target sequence (P00651 whole entry, looked up): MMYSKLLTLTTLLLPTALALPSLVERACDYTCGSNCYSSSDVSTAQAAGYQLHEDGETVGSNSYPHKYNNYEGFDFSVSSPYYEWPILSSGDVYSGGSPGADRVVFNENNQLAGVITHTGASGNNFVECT
Rpn11 confirm = confirmation of human proteasome Rpn11 inhibitors; shares compounds with Rpn11 block; purified human 26S proteasome, Ub4-pepOG fluorescence polarization; proteasome pretreated with epoxomicin; inhibition, % at 20 µM; 1,900 tested, 29% active; AID 602318
MMP-2 inh = counter-screen for RPN11 inhibitors: inhibition of human MMP-2 | shares compounds with Rpn11 block | recombinant MMP-2, FRET peptide cleavage fluorescence | inhibition, % at 20 µM | 1,900 tested, 4% active;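 also: human MMP-2 activated beforehand with APMA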
Thrombin inh = thrombin (bovine) inhibition counter-screen. shares compounds with Rpn11 block. bovine thrombin cleavage of Ub4-pepOG, fluorescence polarization. inhibition, % at 20 µM. 1,900 tested, 13% active;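 active = mean inhibition at least 40% at 20 µM, or signal 3 deviations below plate average, so some actives read negative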;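 also: plate controls were thrombin with DMSO for no effect and buffer wells lacking thrombin for full effect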
Starred values were filed as active, the others as inactive. Compounds with a hit are over-represented: about 1.5% of the library has one in this group of screens. Rule as the data show it, unless noted: active = inhibition above about 40%; inactive = the rest.

Screening COc1ccc([C@H]2CC(=O)C=C(c3ccc(Cl)c(C(F)(F)F)c3)C2)cc1OC returned Rpn11 block inactive, CSN deneddyl inh -1.9 and HNF4A DNA FP 5.4.
COc1ccc(/C=C2\SC(=S)N(CCCC(=O)Nc3cccc(C(=O)O)c3)C2=O)cc1OC was read as TPT1 inhibitor 36.2*, Rpn11 block active, CSN deneddyl inh 17.4, HNF4A DNA FP 25.4, TPT1 inh confirm 50.3*, RNase T1 counter 66.1*, Rpn11 confirm 83.4*, MMP-2 inh -38.2 and Thrombin inh 66.3*.
`CCCN1C(=O)/C(=C/c2c(NCCCOC(C)C)nc3c(C)cccn3c2=O)SC1=S` gave TPT1 inhibitor 120.7*, Rpn11 block active, CSN deneddyl inh 55.6*, HNF4A DNA FP 84.5, TPT1 inh confirm 115.6*, RNase T1 counter 128.7*, Rpn11 confirm 83.5*, MMP-2 inh -20.8 and Thrombin inh 48.5*.
For O=C(Nc1ccc(OCC(=O)N2CCOCC2)cc1)c1cccc(Cl)c1 the results were TPT1 inhibitor -5.0, Rpn11 block inactive, CSN deneddyl inh -0.7 and HNF4A DNA FP -0.4.
O=C(NC1CCCC1)C(c1ccncc1)N(Cc1ccccc1F)C(=O)c1csnn1 (centres undefined) was read as TPT1 inhibitor 1.9, Rpn11 block inactive, CSN deneddyl inh -5.6 and HNF4A DNA FP 4.0.
CCOC(=O)CSC1=NC(=O)/C(=C\c2ccc(Cl)cc2)S1 was read as TPT1 inhibitor 30.0*, Rpn11 block active, CSN deneddyl inh 19.1, HNF4A DNA FP 26.5, TPT1 inh confirm 52.3*, RNase T1 counter 62.3*, Rpn11 confirm 74.3*, MMP-2 inh 12.1 and Thrombin inh 66.1*.
Screening CC(C)c1ccc(N=C2NN=C(c3cccs3)CS2)cc1 returned TPT1 inhibitor 40.2*, Rpn11 block active, CSN deneddyl inh 12.7, HNF4A DNA FP 27.1, TPT1 inh confirm 42.1*, RNase T1 counter 50.2*, Rpn11 confirm -0.9, MMP-2 inh -0.9 and Thrombin inh 3.2.
Screening Cc1nn(CC(=O)c2ccc(Cl)s2)c(C)c1[N+](=O)[O-] returned TPT1 inhibitor 43.1*, Rpn11 block active, CSN deneddyl inh -3.6, HNF4A DNA FP 15.3, TPT1 inh confirm 40.4*, RNase T1 counter 49.4*, Rpn11 confirm 19.2, MMP-2 inh 6.4 and Thrombin inh 17.0.
For CC(C)=CCN1CCN(Cc2cn(C(C)C)c3ccccc23)CC1CCO (centres undefined) the results were TPT1 inhibitor -2.2, Rpn11 block inactive, CSN deneddyl inh -2.2 and HNF4A DNA FP -4.4.
For CNC(=O)c1c(NC(=O)c2ccc(S(=O)(=O)N3CCCCC3C)cc2)sc2c1CCN(C)C2 (centres undefined) the results were TPT1 inhibitor 8.2, CSN deneddyl inh 2.4 and HNF4A DNA FP 4.2.
Screening COc1ccc(OC)c(/C=C2\NC(=O)NC2=O)c1 returned TPT1 inhibitor -2.6, Rpn11 block inactive, CSN deneddyl inh -2.8 and HNF4A DNA FP 3.3.
For Cc1cc(/C=C2\SC(=S)NC2=O)cc(C)c1O the results were TPT1 inhibitor 35.5*, Rpn11 block active, CSN deneddyl inh 33.4, HNF4A DNA FP 34.5*, TPT1 inh confirm 10.2, RNase T1 counter 16.8, Rpn11 confirm 26.0, MMP-2 inh 7.9 and Thrombin inh 18.8.
For COc1cc(/C=C2/C(=N)N3C(=NC2=O)SN=C3S(C)(=O)=O)ccc1OC(=O)c1ccco1 the results were TPT1 inhibitor 25.1*, Rpn11 block active, CSN deneddyl inh 30.7, HNF4A DNA FP 51.2*, TPT1 inh confirm 31.6*, RNase T1 counter 35.5*, Rpn11 confirm 67.1*, MMP-2 inh 13.5 and Thrombin inh 38.9.
Screening Cc1ccc(NC(=O)C(C)SCc2nc3sc4c(c3c(=O)[nH]2)CCCC4)nc1 (centres undefined) returned TPT1 inhibitor 26.0*, Rpn11 block active, CSN deneddyl inh 7.5, HNF4A DNA FP 13.5, TPT1 inh confirm 36.9*, RNase T1 counter 44.7*, Rpn11 confirm 48.7*, MMP-2 inh -18.1 and Thrombin inh 24.7.
Cc1ccc(C(=O)N/N=C/c2c(O)ccc3ccccc23)cn1 was read as TPT1 inhibitor 83.5*, Rpn11 block active, CSN deneddyl inh 23.2, HNF4A DNA FP 44.7*, TPT1 inh confirm 92.7*, RNase T1 counter 95.7*, Rpn11 confirm 23.3, MMP-2 inh -43.2 and Thrombin inh 3.4.
Screening O=C(N=c1ccn(-c2nc3ccccc3nc2NS(=O)(=O)c2ccc(Cl)cc2)cc1)c1cccs1 returned TPT1 inhibitor 3.2, Rpn11 block inactive, CSN deneddyl inh 11.2 and HNF4A DNA FP 21.4.
CCN(CC)c1ccc2cc(C(N)=O)c(=O)oc2c1 was read as TPT1 inhibitor 39.9*, Rpn11 block active, CSN deneddyl inh 11.5, HNF4A DNA FP 35.4, TPT1 inh confirm 36.2*, RNase T1 counter 45.4*, Rpn11 confirm 10.7, MMP-2 inh -43.2 and Thrombin inh 5.4.
For Cc1ccc(NS(=O)(=O)c2cc([N+](=O)[O-])ccc2N/N=C/c2sc(N3CCOCC3)nc2-c2ccccc2)c(C)c1 the results were TPT1 inhibitor 56.1*, Rpn11 block active, CSN deneddyl inh 14.2, HNF4A DNA FP 20.6, TPT1 inh confirm 55.3*, RNase T1 counter 73.0*, Rpn11 confirm 39.3, MMP-2 inh -5.2 and Thrombin inh 8.7.
`COc1ccccc1/C=C/C=C1N=C(/C=C/c2ccc(Cl)cc2)OC/1=O` gave TPT1 inhibitor 40.0*, Rpn11 block active, CSN deneddyl inh 10.5, HNF4A DNA FP 7.0, TPT1 inh confirm 123.5*, RNase T1 counter 124.1*, Rpn11 confirm 11.3, MMP-2 inh -51.6 and Thrombin inh 4.3.
For CCOC(=O)C1=C(N)n2c(s/c(=C\c3ccncc3)c2=O)=C(C(=O)OCC)C1c1ccncc1 (centres undefined) the results were TPT1 inhibitor -0.4, Rpn11 block inactive, CSN deneddyl inh -7.2 and HNF4A DNA FP -0.5.
For CC(SCc1nc2sc3c(c2c(=O)[nH]1)CCCC3)C(=O)Nc1ccccn1 (centres undefined) the results were TPT1 inhibitor 32.5*, Rpn11 block active, CSN deneddyl inh 5.0, HNF4A DNA FP 24.2, TPT1 inh confirm 38.8*, RNase T1 counter 50.3*, Rpn11 confirm 39.3, MMP-2 inh -4.1 and Thrombin inh 29.4.
Screening O=C(N/N=C/c1cccc([N+](=O)[O-])c1)c1cccc(Br)c1 returned TPT1 inhibitor 2.6, Rpn11 block inactive, CSN deneddyl inh 4.7 and HNF4A DNA FP -3.6.
CN(CC(=O)Nc1c(Cl)cccc1Cl)C(=O)CCC(=O)c1ccccc1 was read as Rpn11 block inactive, CSN deneddyl inh 1.5 and HNF4A DNA FP 1.4.
